CYP2C19 inhib: inhibitors of human CYP2C19. P33261. CYP2C19 Supersomes, luciferin-H EGE luminescence, 30 min. inhibition, % at 5 µM. hit rate 21% among 96,000. AID 778;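 active = CYP2C19 inhibition above a set limit at 5 µM in the primary screen, cut at about 50% in these data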
CYP2C9 inh: human CYP2C9 inhibition | P11712 | CYP2C9 Supersomes, luciferin-H conversion, luminescence | inhibition, % at 5 µM | hit rate 20% among 96,000;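 active = blocking of liver enzyme CYP2C9 beyond about 50% at 5 µM, limit read from the data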
CYP2C19 act: increases human CYP2C19 enzyme activity. recombinant CYP2C19, luciferin-H EGE luminescence; active compounds read high; 0 = fully inhibited enzyme, 1 = untreated enzyme. 96,000 tested, under 10 active. AID 1025. P33261. activation factor at 5 µM;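 active = activation factor of at least 2 at 5 µM in the primary screen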
HIV Rev-RRE inh: inhibitors of HIV-1 Rev-RRE RNA interaction. Rev peptide-RRE RNA binding, FRET. inhibition, % at 8 µM. hit rate 0.79% among 97,000;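 active = inhibition above the screen-wide mean plus 3 SD, cut at about 35% in these data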
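Test system – labelled RRE RNA duplex and labelled Rev peptide · Signal – fluorescein-to-Cy5 FRET, 480 nm excitation · Evaluation – % inhibition of FRET ratio versus controls · Benchmarks – DMSO low control, neomycin B high control · Incubation – 5 min RNA-compound premix plus 15 min binding step, 25 °C · Medium – HEPES pH 7.5 salt buffer with EDTA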
CYP2C9 act: activators of human CYP2C9. P11712. activation factor at 5 µM. AID 1024. recombinant CYP2C9, luciferin-H conversion, luminescence; active compounds read high; factor 1 = untreated enzyme, 0 = blocked. hit rate 1.4% among 96,000;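 active = activation factor of 2 or more for CYP2C9 at a 5 µM dose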
Cav3 T inh: inhibitors of human Cav3.2 T-type calcium channel | B-score at 10 µM | hit rate 4% among 100,000 | O95180 | AID 449739 | Cav3.2-expressing cells, Fluo-4 calcium fluorescence FDSS; active compounds read low;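 active = single-dose well whose peak fluorescence ratio is a statistical outlier from its plate by either plate-standardised score or position-corrected B-score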
Large screens that a line does not name were inactive. This is a sample that favours compounds with a hit; in the whole collection about 27% have one here.

Cc1nnc(SCc2ccccc2)n1CC1CCCO1 (stereo not given)	none
COc1cccc(/C=C/C(=O)c2c(O)cc(C)oc2=O)c1O	none
COc1ccc(-n2c(N)c(Br)c(=O)[nH]c2=O)cc1	none
CCCN(c1ccc(C(C)C)cc1)S(=O)(=O)c1c(C)noc1C	CYP2C9 inh 82
CN1/C(=C\C(=O)C(F)F)C(C)(C)c2ccccc21	CYP2C9 inh 53.2
Cc1nc(-c2ccc(Cl)cc2)sc1C1(C)CC(c2cccc(F)c2)=NO1 (stereo not given)	none (no result: CYP2C19 inhib, CYP2C9 inh, CYP2C19 act, HIV Rev-RRE inh, CYP2C9 act)
O=C(CSc1nn(-c2ccc(Cl)cc2)c(=S)s1)N1CCN(C(=O)c2ccco2)CC1	none (no result: HIV Rev-RRE inh)
COc1cccc(C(=O)CN2C3=NCCCN3c3ccccc32)c1	none
Cc1ccc(Cl)cc1NC(=O)c1cccc(OC(F)F)c1	CYP2C19 inhib 55.2
Nc1nonc1-c1noc(-c2ccccc2Br)n1	CYP2C19 inhib 67 (no result: Cav3 T inh)
O=C(CSc1nnc2n(C3CCCCC3)c(=O)c3ccccc3n12)OC1CCCCC1	none
CC(C)C(c1nnnn1Cc1ccc(F)cc1)N1CCN(C2CCCCC2)CC1 (stereo not given)	none
Cc1cc(C)n(CCCNC(=O)c2ccc3c(c2)NC(=O)CS3)n1	none
O=C(Nc1ccc2c(c1)C(=O)N(CC1CCCO1)C2=O)c1ccc(Cl)c(Cl)c1 (stereo not given)	none (no result: Cav3 T inh)
CN(/C(=N\S(=O)(=O)c1ccccc1)C(F)(F)F)c1ccccc1	HIV Rev-RRE inh 36.8 (no result: Cav3 T inh)
Cc1sc(-c2ccccn2)nc1OC(=O)c1cccc(Cl)c1Cl	CYP2C9 inh 72
Brc1ccc(Cn2c(-c3cncs3)nc3ccccc32)cc1	none (no result: CYP2C19 inhib, CYP2C9 inh, CYP2C19 act, CYP2C9 act)
O=C(Nc1ccc(O)c(C(=O)O)c1)c1ccc2c(c1)C(=O)N(CC1CCCO1)C2=O (stereo not given)	CYP2C9 inh 66 (no result: HIV Rev-RRE inh)
Cn1c(N)c(C(=O)COC(=O)C2(c3ccc(Cl)cc3)CCCC2)c(=O)n(C)c1=O	CYP2C19 inhib 58
CCn1ncc(/C=N\NC(=O)c2csc3ccccc23)c1C	none
CCN(CC)S(=O)(=O)c1ccc2nc(SC)sc2c1	CYP2C19 inhib 78
O=C1Nc2cc(Cl)c(Cl)cc2N(O)N1c1ccc(Cl)cc1	none
CCn1c(SCC(N)=O)nnc1-c1ccc(S(=O)(=O)N2CCN(C)CC2)cc1	none
O=C1NC(c2cccs2)Nc2sc3c(c21)CCCC3 (stereo not given)	CYP2C9 inh 60.2
O=C(NCCN1C(=O)C2C3C=CC(C3)C2C1=O)Nc1cccnc1 (stereo not given)	none
O=c1c(O)c(-c2cccs2)oc2ccccc12	HIV Rev-RRE inh 42, Cav3 T inh -3.8
COc1cc2c(c(OC)c1)C(c1cccc(OC)c1OC)CC(=O)N2 (stereo not given)	none (no result: CYP2C19 inhib, CYP2C9 inh, CYP2C19 act, CYP2C9 act)
CC1(OC(=O)c2cnc3ccccc3n2)C(=O)C=C2C=C(c3ccc(C#N)cc3)OC=C2C1=O (stereo not given)	none (no result: CYP2C19 inhib, CYP2C9 inh, CYP2C19 act, HIV Rev-RRE inh, CYP2C9 act)
COc1ccc(OCC(=O)NC(=S)N2CCCc3ccccc32)cc1	CYP2C19 inhib 64
Cc1cc(=O)oc2cc(OCC(=O)OCC(=O)NCc3ccc4c(c3)OCO4)ccc12	none
O=C(c1cccs1)N1CCC(c2nc(-c3ccc(S(=O)(=O)N4CCOCC4)cc3)no2)CC1	CYP2C9 inh 61.9
O=C(NCC1CCS(=O)(=O)C1)NCC1CCS(=O)(=O)C1 (stereo not given)	none
CC(=O)Nc1cccc(-c2nc3ccc(NC(C)=O)cc3[nH]2)c1	none
COc1ccc(NC(=O)c2ccccc2NC(=O)c2ccco2)c(OC)c1	CYP2C9 inh 59.2
COc1ccc(C(=O)c2c(C(F)(F)F)oc3c2C(=O)c2ccccc2C3=O)cc1	CYP2C19 inhib 75, CYP2C9 inh 78
CC(=O)C1=C(O)C=C(c2ccco2)CC1c1ccco1 (stereo not given)	CYP2C19 inhib 50, CYP2C9 inh 51
CCOC(=O)c1cnc(SCC(=O)Nc2ccc(N3CCOCC3)cc2)nc1N	none (no result: Cav3 T inh)
O=S(=O)(N/N=C1/CC(c2ccccc2)Oc2ccccc21)c1ccc(Br)cc1 (stereo not given)	CYP2C9 inh 65 (no result: Cav3 T inh)
Fc1ccc(CN2CCCCCCC2)cc1F	none
CCCNc1nc(N)nc(-c2cc(Cl)ccc2OC)n1	CYP2C19 inhib 74
CC1CCCC(C)N1C(=O)c1ccccc1Nc1ccc(SC(F)F)cc1 (stereo not given)	none
O=C(c1ccc(S(=O)(=O)N2CCCCCC2)cc1)N1CCC(CN2C(=O)c3cccc4cccc(c34)C2=O)CC1	none (no result: CYP2C19 inhib, CYP2C9 inh, CYP2C19 act, CYP2C9 act, Cav3 T inh)
CC1CN(S(=O)(=O)c2ccc(C(=O)Nc3nnc(-c4ccc5c(c4)CCCC5)o3)cc2)CC(C)O1 (stereo not given)	Cav3 T inh -8.4
Cc1ccccc1CN1CCN(CC2CC3C=CC2C3)CC1 (stereo not given)	CYP2C19 inhib 61
COc1ccc(CCNc2oc(COc3ccc(F)cc3)nc2C#N)cc1	CYP2C19 inhib 53, CYP2C9 inh 70
c1ccc(C(c2nnnn2C2CCCC2)N2CCN(c3ccccc3)CC2)cc1 (stereo not given)	Cav3 T inh -5.1 (no result: CYP2C19 inhib, CYP2C9 inh, CYP2C19 act, CYP2C9 act)
CC1(C)C(c2cccs2)=[N+]([O-])C2(CCCCC/C2=N\NC(N)=O)N1O (stereo not given)	none
CC(=O)Nc1nnc(-c2ccc3c(c2)CCCC3)o1	none (no result: Cav3 T inh)
CC1(C(=O)Nc2nccs2)Cc2ccccc2C(=O)O1 (stereo not given)	none
COc1ccc(-c2nc(C)ncc2N=Nc2ccccc2)cc1	CYP2C9 inh 61
CCOC(=O)c1ccc(NC(=O)N(CC)CC)cc1	none
Cc1ccccc1NC(=O)C(=O)NCc1ccccn1	CYP2C19 inhib 89, Cav3 T inh -4.5
CCOC(=O)c1oc2ccccc2c1CSc1nnnn1-c1ccccc1	none
O=C1NC(=S)SC1=C1CCCC1	CYP2C9 inh 74.3
Cc1cncn1CCc1nc2c3ccccc3nc(=S)n2[nH]1	none (no result: CYP2C19 inhib, CYP2C9 inh, CYP2C19 act, CYP2C9 act, Cav3 T inh)
Cc1cccc(NC(=S)NC(NC(=O)c2ccco2)C(Cl)(Cl)Cl)c1 (stereo not given)	CYP2C9 inh 84, Cav3 T inh -6.1
O=C(O)CC(NC(=O)COc1ccc(Cl)cc1Cl)C(=O)O (stereo not given)	none
O=C(Nc1cccc(Cl)c1)c1ccc(-n2cncn2)c([N+](=O)[O-])c1	CYP2C19 inhib 100, CYP2C9 inh 100
CCOc1ccccc1NC(=O)Cn1cnc2c(nnn2-c2cccc(OC)c2)c1=O	none (no result: CYP2C19 inhib, CYP2C9 inh, CYP2C19 act, HIV Rev-RRE inh, CYP2C9 act)
Cc1ccccc1S(=O)(=O)Cc1ccc(C(=O)NCc2cccs2)o1	none
COc1ccc(Cn2nnnc2CN2CCc3ccccc3C2)cc1	CYP2C19 inhib 88, CYP2C9 inh 64
O=S(=O)(NCc1ccco1)c1cccc2cccnc12	none (no result: CYP2C19 inhib, CYP2C9 inh, CYP2C19 act, CYP2C9 act)
O=C(c1ccco1)N1CCN(C2CCCC2)CC1	none (no result: HIV Rev-RRE inh, Cav3 T inh)
COc1ccc(CCNc2oc(COc3ccccc3Cl)nc2C#N)cc1OC	Cav3 T inh -5.8 (no result: CYP2C19 inhib, CYP2C9 inh, CYP2C19 act, CYP2C9 act)
COC(C[C@@H](O)C[C@@H](O)COCc1ccccc1)OC	none (no result: CYP2C19 inhib, CYP2C9 inh, CYP2C19 act, HIV Rev-RRE inh, CYP2C9 act)
Fc1ccc(C(c2nnnn2C2CCCC2)N2CCN(Cc3ccncc3)CC2)cc1 (stereo not given)	CYP2C19 inhib 91, CYP2C9 inh 81
